Experimental data as given in ChEMBL document CHEMBL1134582 (J Med Chem, 2001).

What was measured:
[1] = biological target: T1, Adenosine receptor A1 (Homo sapiens) (UniProt P30542); assay: Inhibition of Forskolin (10 nM) induced cAMP production at human Adenosine A1 receptor (compared to CPA in CHO cells); type: cell-based; conditions: in the assay text read “10 µM” for “10 nM”
T1 sequence (whole entry): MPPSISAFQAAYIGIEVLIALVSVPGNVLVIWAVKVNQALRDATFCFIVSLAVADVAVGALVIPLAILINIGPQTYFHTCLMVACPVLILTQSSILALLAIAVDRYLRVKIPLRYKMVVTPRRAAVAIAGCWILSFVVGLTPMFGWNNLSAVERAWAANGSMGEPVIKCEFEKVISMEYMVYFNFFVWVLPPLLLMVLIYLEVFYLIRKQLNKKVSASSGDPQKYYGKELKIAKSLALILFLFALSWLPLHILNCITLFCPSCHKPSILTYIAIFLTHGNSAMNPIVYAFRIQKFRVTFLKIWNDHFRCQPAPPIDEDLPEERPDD
How it was run: (§1)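 Cells expressing the human receptor (A1 in CHO) were grown overnight as monolayers and kept in DMEM/HEPES at pH 7.4. […] Forskolin was added at 10 µM (final) for 15 min. cAMP was measured by binding-protein assay. […] Mean ±SEM, n=3.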

[2] = biological target: T2, Adenosine receptor A1 (Rattus norvegicus) (UniProt P25099); assay: Agonistic activity expressed as the amount of [35S]-GTP gamma-S bound at rat Adenosine A1 receptor; type: functional
T2 sequence (whole entry): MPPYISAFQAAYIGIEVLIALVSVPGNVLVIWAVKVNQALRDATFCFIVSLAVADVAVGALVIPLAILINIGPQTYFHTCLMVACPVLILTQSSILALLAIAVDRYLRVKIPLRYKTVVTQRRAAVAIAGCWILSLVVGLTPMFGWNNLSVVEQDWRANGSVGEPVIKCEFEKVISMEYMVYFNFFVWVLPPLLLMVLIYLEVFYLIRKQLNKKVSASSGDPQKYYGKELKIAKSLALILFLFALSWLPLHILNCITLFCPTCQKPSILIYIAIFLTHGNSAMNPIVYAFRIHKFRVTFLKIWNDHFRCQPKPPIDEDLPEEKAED
How it was run: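 [35S]GTPγS binding used 2 µg of rat cortex membrane protein with 10 µM GDP and 100 mM NaCl, incubated 90 min at 25 °C. Mean ±SEM, n=3.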

[3] = biological target: T2, Adenosine receptor A1 (Rattus norvegicus); assay: Agonistic activity expressed as the amount of [35S]-GTP gamma-S bound +1 uM CPA at rat Adenosine A1 receptor; type: functional
How it was run: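 Rat cortex membranes (2 µg protein) were incubated with 10 µM GDP and 100 mM NaCl for 90 min at 25 °C. Mean ±SEM, n=3.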

[4] = biological target: T1, Adenosine receptor A1 (Homo sapiens); assay: Inhibition of 10 nM Forskolin-induced cAMP production at human Adenosine A1 receptor compared to CPA in CHO cells; type: functional, cell-based; conditions: in the assay text read “10 µM” for “10 nM”; how it was run: as §1
[5] = biological target: T3, Adenosine receptor A3 (Homo sapiens) (UniProt P0DMS8); assay: Agonistic activity expressed as the amount of [35S]GTP gamma-S bound at adenosine A3 receptor; type: functional
T3 sequence (whole entry): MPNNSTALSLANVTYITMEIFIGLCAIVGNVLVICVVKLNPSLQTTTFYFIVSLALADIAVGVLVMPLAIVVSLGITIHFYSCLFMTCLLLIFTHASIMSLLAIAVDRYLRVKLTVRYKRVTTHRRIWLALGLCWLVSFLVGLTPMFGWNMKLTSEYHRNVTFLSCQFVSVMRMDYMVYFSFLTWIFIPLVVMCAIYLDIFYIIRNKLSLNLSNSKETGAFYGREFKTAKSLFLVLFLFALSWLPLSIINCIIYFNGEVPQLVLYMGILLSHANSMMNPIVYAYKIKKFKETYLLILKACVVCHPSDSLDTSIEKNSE
How it was run: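 Membranes from CHO cells expressing the human A3 receptor (1–1.5 µg protein) were incubated with 1 µM GDP and no NaCl for 90 min at 25 °C. Mean ±SEM, n=3.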

[6] = biological target: T3, Adenosine receptor A3 (Homo sapiens); assay: Agonistic activity expressed as the amount of [35S]GTP gamma-S bound +1 uM NECA at adenosine A3 receptor; type: functional
How it was run: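 Human A3 receptor in CHO-cell membranes (1–1.5 µg) was incubated with 1 µM GDP and no NaCl for 90 min at 25 °C. Mean ±SEM, n=3.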

SMILES | inhibition [1] [%] | also measured
COC[C@H]1O[C@@H](n2cnc3c(N)nc(Cl)nc32)[C@H](O)[C@@H]1O | 78 | 
CCOC[C@H]1O[C@@H](n2cnc3c(N)nc(Cl)nc32)[C@H](O)[C@@H]1O | 67 | 
COC[C@H]1O[C@@H](n2cnc3c(NCc4cccc(I)c4)nc(Cl)nc32)[C@H](O)[C@@H]1O | 37 | 
CCOC[C@H]1O[C@@H](n2cnc3c(NC4CCCC4)nc(Cl)nc32)[C@H](O)[C@@H]1O | 62 | 
COC[C@H]1O[C@@H](n2cnc3c(NC4CCCC4)nc(Cl)nc32)[C@H](O)[C@@H]1O | 73 | 
Nc1ncnc2c1ncn2[C@@H]1O[C@H](COC2CC2)[C@@H](O)[C@H]1O | 61 | 
O[C@@H]1[C@H](O)[C@@H](COC2CC2)O[C@H]1n1cnc2c(NC3CCCC3)ncnc21 | 62 | 
CCOC[C@H]1O[C@@H](n2cnc3c(NCc4cccc(I)c4)ncnc32)[C@H](O)[C@@H]1O | 6 | 
OC[C@H]1O[C@@H](n2cnc3c(NC4CCCC4)ncnc32)[C@H](O)[C@@H]1O |  | Activity [2]: 100; Activity [3]: 100; inhibition [4]: 69%
COC[C@H]1O[C@@H](n2cnc3c(NC4CCCC4)ncnc32)[C@H](O)[C@@H]1O | 74 | 
O[C@@H]1[C@H](O)[C@@H](COC2CC2)O[C@H]1n1cnc2c(NC3CCCC3)nc(Cl)nc21 | 43 | 
COC[C@H]1O[C@@H](n2cnc3c(NCc4cccc(I)c4)ncnc32)[C@H](O)[C@@H]1O | 53 | 
CCOC[C@H]1O[C@@H](n2cnc3c(NC4CCCC4)ncnc32)[C@H](O)[C@@H]1O | 69 | 
COC[C@H]1O[C@@H](n2cnc3c(N)ncnc32)[C@H](O)[C@@H]1O |  | inhibition [4]: 75%
CCNC(=O)[C@H]1O[C@@H](n2cnc3c(N)ncnc32)[C@H](O)[C@@H]1O |  | Activity [5]: 100; Activity [6]: 100
CCOC[C@H]1O[C@@H](n2cnc3c(N)ncnc32)[C@H](O)[C@@H]1O | 57 | 
Nc1nc(Cl)nc2c1ncn2[C@@H]1O[C@H](COC2CC2)[C@@H](O)[C@H]1O | 49 | 
